Test results published in PubChem BioAssay.
Records with an inconclusive call do not appear.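 The calls were made as follows, unless noted: active = growth inhibition above 25% in both replicates, a cutoff set 3 SD above the mean; inconclusive = above 25% in only one replicate; inactive = the rest.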

Assays:
[1] = OD615 S. cerevisiae growth inhibition, permissive medium, pilot counter-assay, permissive growth control for S. cerevisiae lifespan shortening project (AID 705); conditions: OD615, 24 h, at 10 µM, hits give high values
How it was run: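 System: S. cerevisiae with engineered DeaD lifespan system / Measured by: absorbance (optical density) at 615 nm / Read-out: reduction in yeast growth (OD615) / Times: 4 h cell pre-growth, 24 h exposure at 30 °C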

[2] = Restrictive medium S. cerevisiae growth inhibition, OD615, pilot screen of yeast lifespan reduction project, restrictive growth control (AID 706;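 active = growth inhibition above a set limit, 3 SD over mean compound inhibition, in both replicates, cut at about 43% in these data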;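 also: modified DeaD lifespan yeast strain shifted to restrictive glucose medium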); conditions: OD615, 48 h, at 10 µM, hits give high values
How it was run: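 System: Engineered S. cerevisiae DeaD strain | Buffer or medium: Glucose-based CSMM-D restrictive medium | Schedule: 4 h pre-incubation, 48 h exposure at 30 °C | Technique: Optical density at 615 nm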

[3] = viability gain of MRP-1-high H69AR cells under doxorubicin, pilot screen, MRP-1 activator project, CellTiter-Glo, duplicate (AID 807;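 active = viability increase at or above a cutoff of the median across tested compounds plus 3 SD, cut at about 8.5% in these data, passing the limit was not always enough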;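 also: compound pretreatment 18-22 h then 72 h combined with doxorubicin; 0% = doxorubicin alone and 100% = vehicle without doxorubicin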); conditions: H69AR viability with doxorubicin, CellTiter-Glo luminescence; at 10 µM; hits give high values
[4] = growth suppression of beta-catenin knockout HCT116, pilot screen, human colon tumor cells (AID 823;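 active = cell viability at or below a set limit in both duplicate runs, the limit being the all-compound median minus 4 SD, cut at about 23% in these data, passing the limit was not always enough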;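 also: 0% = wells killed by 20 µM Hyamine and 100% = untreated DMSO cell wells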); conditions: CellTiter-Glo, 60 h, at 10 µM, hits give low values
[5] = growth suppression of PTEN-deleted HCT116, pilot screen, cell-based, HCT116 clonal line, CellTiter-Glo (AID 824;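 active = viability at or below 27.92% in each of two runs, the all-compound median minus 4 SD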;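 also: 0% = 20 µM Hyamine control and 100% = vehicle cell control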); conditions: 60 h, at 10 µM, hits give low values
[6] = inhibitors of the yeast RAM network, pilot screen, dse1pr::URA3 reporter, 5-FOA selection (AID 869;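 active = inhibition over a set limit, the all-compound mean plus 3 SD, in both replicate runs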;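 also: 0% = DMSO wells with no growth and 100% = 10 µM 1-NA-PP1 with full growth; RAM network block rescues cells from 5-FOA so hits raise OD615 growth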); conditions: S. cerevisiae dse1pr::URA3 5-FOA growth, OD615, 2 d; at 10 µM; hits give high values; strain carries analog-sensitive mutant Cbk1 kinase
[7] = RAM signaling pathway blockade in yeast – S. cerevisiae, Pdr1DBD-CYC8 efflux-inhibited sensitized strain, primary screen (AID 1298;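 active = RAM network inhibition above 8.4% in each of two replicates, 3 SD over the compound average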;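 also: 0% = DMSO untreated cells without growth and 100% = 10 µM 1-NA-PP1 full growth; higher means more yeast growth rescued from 5-FOA killing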); conditions: S. cerevisiae cbk1-as DSE1-URA3 strain, 5-FOA growth OD615, 2 d; at 50 µM; hits give high values

Cc1ccc2oc(Nc3nc(C)cc(C)n3)nc2c1
inactive: growth inhibition [1] -6.34% | growth inhibition [2] 13.1% | viability increase [3] 0.49% | viability [4] 102% | viability [5] 94.8% | inhibition [6] 1.01% | RAM network inhibition [7] 0.61%

CCOc1ccccc1NC(=O)C1CCC(CNc2c(N3CCOCC3)c(=O)c2=O)CC1 (configuration not stated)
inactive: growth inhibition [1] 0.95% | growth inhibition [2] -1.83% | viability increase [3] -0.66% | viability [4] 108% | viability [5] 92.7% | inhibition [6] 1.43% | RAM network inhibition [7] 1.18%

Brc1ccccc1Cn1c(-c2cncs2)nc2ccccc21
inactive: growth inhibition [1] -8.58% | growth inhibition [2] 25.2% | viability increase [3] -3.44% | viability [4] 79.2% | viability [5] 73.9% | inhibition [6] 0.68% | RAM network inhibition [7] 3.2%

CCOc1cccc(C(=O)Nc2nnc(-c3ccco3)s2)c1
inactive: growth inhibition [1] -7.86% | growth inhibition [2] -7.51% | viability increase [3] -0.2% | viability [4] 103% | viability [5] 104% | inhibition [6] 3.44% | RAM network inhibition [7] 2.28%

COc1cccc(C(=O)NCC(c2cccnc2)N2CCN(c3ccccc3OC)CC2)c1 (configuration not stated)
inactive: growth inhibition [1] 1.37% | growth inhibition [2] -13.1% | viability increase [3] -2.58% | viability [4] 84.3% | viability [5] 78% | inhibition [6] 1.87% | RAM network inhibition [7] 1.46%

CCOC(=O)c1c(C)n(C)c2ccc(OCC(N)=O)cc12
inactive: growth inhibition [1] -3.96% | growth inhibition [2] -11% | viability increase [3] -4.45% | viability [4] 100% | viability [5] 99.3% | inhibition [6] 1.96% | RAM network inhibition [7] 6.79%

Cn1cc(SCC(=O)NCc2ccc3c(c2)OCO3)c2ccccc21
inactive: growth inhibition [1] 4.09% | growth inhibition [2] -1.53% | viability increase [3] -4.24% | viability [4] 98.3% | viability [5] 95.1% | inhibition [6] 1.17% | RAM network inhibition [7] 4.4%

COc1ccc(C(C#N)(CCC#N)CCC#N)cc1OC
inactive: growth inhibition [1] -14.5% | growth inhibition [2] -4.89% | viability increase [3] -1.32% | viability [4] 99.7% | viability [5] 105% | inhibition [6] 1.13% | RAM network inhibition [7] 3.89%

O=C(CCc1ccccc1)Nc1nnc(-c2cccs2)o1
inactive: growth inhibition [1] -12.3% | growth inhibition [2] -2.62% | viability increase [3] -4.02% | viability [4] 103% | viability [5] 97.3% | inhibition [6] 1.6% | RAM network inhibition [7] 3.35%

CC(=O)Nc1ccc(S(=O)(=O)n2cnc3cc(C)c(C)cc32)cc1
inactive: growth inhibition [1] -7.58% | growth inhibition [2] 1.31% | viability increase [3] -0.2% | viability [4] 99.6% | viability [5] 92.2% | inhibition [6] -0.09% | RAM network inhibition [7] 1.45%

CC(=O)NC(CCS(C)(=O)=O)C(=O)Nc1ccc2c(c1)OCO2 (configuration not stated)
inactive: growth inhibition [1] -0.69% | growth inhibition [2] -1.89% | viability increase [3] -0.58% | viability [4] 109% | viability [5] 95.5% | inhibition [6] 0.175% | RAM network inhibition [7] 2.15%

CCOC(=O)c1ccc(NC(=O)c2nccnc2C(=O)O)cc1
inactive: growth inhibition [1] -4.96% | growth inhibition [2] -2.24% | viability increase [3] -1.42% | viability [4] 98.1% | viability [5] 96.6% | inhibition [6] 1.07% | RAM network inhibition [7] -0.42%

CC(C)Cc1ccc(C#N)c(SCC(N)=O)n1
inactive: growth inhibition [1] -8.16% | growth inhibition [2] -9.82% | viability increase [3] -2.54% | viability [4] 97.2% | viability [5] 92.1% | inhibition [6] 2.18% | RAM network inhibition [7] 3.19%

CCCCSc1nc2c(c(=O)n1CC)SC(C)C2 (configuration not stated)
inactive: growth inhibition [1] -3.78% | growth inhibition [2] 5.58% | viability increase [3] -2.43% | viability [4] 87.3% | viability [5] 87.8% | inhibition [6] 0.125% | RAM network inhibition [7] 5.53%

CCC(=O)N1C(C(=O)O)CSC1c1ccc(OC)cc1 (configuration not stated)
inactive: growth inhibition [1] -0.64% | growth inhibition [2] 6.29% | viability increase [3] -0.61% | viability [4] 98.1% | viability [5] 93.5% | inhibition [6] 1.16% | RAM network inhibition [7] 2.87%

COC(=O)c1nnn(Cc2ccccc2)c1N
inactive: growth inhibition [1] -6.96% | growth inhibition [2] -7.86% | viability increase [3] -1.68% | viability [4] 103% | viability [5] 98.8% | inhibition [6] 0.585% | RAM network inhibition [7] 0.17%

Nc1nc2n(n1)C(c1ccccc1)CC(c1ccc(F)cc1)N2 (configuration not stated)
inactive: growth inhibition [1] -2.32% | growth inhibition [2] 16.9% | viability increase [3] -0.53% | viability [4] 97.9% | viability [5] 98.2% | inhibition [6] 0.145% | RAM network inhibition [7] 0.84%

Cc1nc2ccc(S(=O)(=O)NC(C(=O)N3CCCCCC3)C(C)C)cc2s1 (configuration not stated)
inactive: growth inhibition [1] -11.3% | growth inhibition [2] -4.58% | viability increase [3] -1.12% | viability [4] 97.5% | viability [5] 87.8% | inhibition [6] 2.01% | RAM network inhibition [7] 2.77%

COc1cccc(CN2CCNC(=O)C2CC(=O)O)c1OC (configuration not stated)
inactive: growth inhibition [1] -18.3% | growth inhibition [2] -12.7% | viability increase [3] -2.76% | viability [4] 101% | viability [5] 97% | inhibition [6] 1.81% | RAM network inhibition [7] 2.85%

COCCCN1CC23C=CC(O2)C(C(=O)O)C3C1=O (configuration not stated)
inactive: growth inhibition [1] 2.65% | growth inhibition [2] -2.98% | viability increase [3] -1.24% | viability [4] 102% | viability [5] 106% | inhibition [6] -0.105% | RAM network inhibition [7] 4.16%

CCCc1nnc(NC(=O)CCC(=O)O)s1
inactive: growth inhibition [1] -4.72% | growth inhibition [2] -1.89% | viability increase [3] -1.02% | viability [4] 92.8% | viability [5] 95.4% | inhibition [6] 0.765% | RAM network inhibition [7] 0%

N#CC1=C(O)CCCn2c1nc1ccccc1c2=O
inactive: growth inhibition [1] -3.3% | growth inhibition [2] -18% | viability increase [3] -0.39% | viability [4] 97% | viability [5] 97% | inhibition [6] 2.41% | RAM network inhibition [7] 0.01%

COc1ccc(CC(NC(=O)c2ccccc2)C(=O)NCC(=O)O)cc1 (configuration not stated)
inactive: growth inhibition [1] -3.04% | growth inhibition [2] -2.91% | viability increase [3] -0.14% | viability [4] 95.2% | viability [5] 101% | inhibition [6] 1.44% | RAM network inhibition [7] -0.37%

CC(=O)Nc1nnc(SCC(=O)NC(C)(C)C)s1
inactive: growth inhibition [1] -6.89% | growth inhibition [2] 1.67% | viability increase [3] -0.33% | viability [4] 94.8% | viability [5] 98.8% | inhibition [6] 1.88% | RAM network inhibition [7] 0.36%

c1ccc(C2NCCn3cccc32)cc1 (configuration not stated)
inactive: growth inhibition [1] -8.84% | growth inhibition [2] -13.7% | viability increase [3] -2.82% | viability [4] 99% | viability [5] 98% | inhibition [6] 0.21% | RAM network inhibition [7] 2.74%

Cc1ccc(C(=O)N2CCN(C(=O)CN3CCOCC3)C2)cc1
inactive: growth inhibition [1] -4.56% | growth inhibition [2] -13.1% | viability increase [3] -1.25% | viability [4] 95% | viability [5] 97.3% | inhibition [6] -0.175% | RAM network inhibition [7] 0.11%

O=C(NCc1ccc2c(c1)OCO2)Oc1ccccc1
inactive: growth inhibition [1] -1.34% | growth inhibition [2] 7.08% | viability increase [3] 0.33% | viability [4] 96.9% | viability [5] 101% | inhibition [6] 1.32% | RAM network inhibition [7] 2.53%

CN(CC(=O)NC1CCCCCCC1)S(=O)(=O)c1cccc2cccnc12
inactive: growth inhibition [1] 0.055% | growth inhibition [2] 0.405% | viability increase [3] -1.32% | viability [4] 93.2% | viability [5] 87.1% | inhibition [6] 1.26% | RAM network inhibition [7] 2.33%

COc1cccc(C2=NOC(C(=O)N3CCN(C(=O)c4ccco4)CC3)C2)c1 (configuration not stated)
inactive: growth inhibition [1] 5% | growth inhibition [2] -4.4% | viability increase [3] -2.95% | viability [4] 95.6% | viability [5] 95.2% | inhibition [6] -0.3% | RAM network inhibition [7] 0.01%

CC1CCCN(C(C(=O)Nc2ccc3c(c2)OCO3)c2ccccc2)C1 (configuration not stated)
inactive: growth inhibition [1] -8.14% | growth inhibition [2] 5.27% | viability increase [3] -3.45% | viability [4] 79.6% | viability [5] 79.4% | inhibition [6] 1.85% | RAM network inhibition [7] 1.67%

CC(CCc1ccccc1)NC(=O)CN1CCOc2ccccc21 (configuration not stated)
inactive: growth inhibition [1] -7.73% | growth inhibition [2] -1.32% | viability increase [3] -5.58% | viability [4] 84.1% | viability [5] 83.1% | inhibition [6] 0.595% | RAM network inhibition [7] 3.72%

O=C(CCS(=O)NCc1ccccc1)NCc1ccccc1 (configuration not stated)
inactive: growth inhibition [1] -7.98% | growth inhibition [2] -11.4% | viability increase [3] -2.13% | viability [4] 99.7% | viability [5] 99.9% | inhibition [6] 0.425% | RAM network inhibition [7] 1.51%

CCOc1ccc(NC(=O)Nc2ccc3c(c2)N(C)C(=O)CS3)cc1
inactive: growth inhibition [1] -12% | growth inhibition [2] -33.6% | viability increase [3] -4.56% | viability [4] 98.9% | viability [5] 89.1% | inhibition [6] 4.93% | RAM network inhibition [7] 5.76%

NC(=O)C1CCN(C(=O)c2ccc(CS(=O)(=O)c3c(Cl)cccc3Cl)o2)CC1
inactive: growth inhibition [1] -1.46% | growth inhibition [2] -0.415% | viability increase [3] -0.98% | viability [4] 109% | viability [5] 98.3% | inhibition [6] 1.49% | RAM network inhibition [7] 1.38%

CC(=O)Oc1c2occc2cc2ccc(=O)oc12
inactive: growth inhibition [1] -10.4% | growth inhibition [2] -1.74% | viability increase [3] -2.14% | viability [4] 92.7% | viability [5] 90.5% | inhibition [6] 0.425% | RAM network inhibition [7] -1.95%

COCCn1c(=O)[nH]c2cc(C(=O)NCCN3CCN(c4ccccc4)CC3)ccc2c1=O
inactive: growth inhibition [1] -5.1% | growth inhibition [2] 7.77% | viability increase [3] -0.22% | viability [4] 92.5% | viability [5] 93.2% | inhibition [6] 1.11% | RAM network inhibition [7] 3.35%
